According to ChEMBL document CHEMBL1153963, “Phenanthrene-based tylophorine-1 (PBT-1) inhibits lung cancer cell growth through the Akt and NF-kappaB pathways” (J Med Chem, 2009):
Activity calls are given as the source filed them. The rule behind the calls is not given here.

How the values were obtained:
[1] = molecular target: T1, Inhibitor of nuclear factor kappa-B kinase subunit alpha (Homo sapiens) (UniProt O15111); experiment: Increase in IKKalpha activity in TNF-alpha-stimulated human CL1-0 cells by Western blot; assay type: cell-based
T1 sequence (whole entry): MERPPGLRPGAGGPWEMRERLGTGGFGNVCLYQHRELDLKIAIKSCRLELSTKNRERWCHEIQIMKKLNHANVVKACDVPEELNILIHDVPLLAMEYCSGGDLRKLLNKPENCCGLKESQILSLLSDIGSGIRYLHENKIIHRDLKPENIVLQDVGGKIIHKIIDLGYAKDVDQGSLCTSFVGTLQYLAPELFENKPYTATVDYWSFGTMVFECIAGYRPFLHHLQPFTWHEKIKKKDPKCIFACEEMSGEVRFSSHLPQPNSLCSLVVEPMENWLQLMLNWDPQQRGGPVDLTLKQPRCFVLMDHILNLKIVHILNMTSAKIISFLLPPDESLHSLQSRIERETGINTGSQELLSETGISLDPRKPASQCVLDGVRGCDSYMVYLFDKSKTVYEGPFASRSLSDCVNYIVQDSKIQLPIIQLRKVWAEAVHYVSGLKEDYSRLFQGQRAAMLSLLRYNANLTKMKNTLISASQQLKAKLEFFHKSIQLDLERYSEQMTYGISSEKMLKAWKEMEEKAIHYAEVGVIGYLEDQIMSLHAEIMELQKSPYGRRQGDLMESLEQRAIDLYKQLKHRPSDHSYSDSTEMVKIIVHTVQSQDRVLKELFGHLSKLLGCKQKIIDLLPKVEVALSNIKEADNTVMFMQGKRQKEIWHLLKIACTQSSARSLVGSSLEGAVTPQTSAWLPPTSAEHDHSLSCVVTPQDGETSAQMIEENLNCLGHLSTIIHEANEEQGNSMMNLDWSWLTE
Outline: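 CL1-0 (and A549) cells serum-starved overnight, pretreated at various concentrations, then TNF-α stimulated for 4 h; extracts immunoblotted for p-Akt, Akt, IKKα, p-IKKα/β; representative blot shown.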

CL1-0 [2] = experiment: Growth inhibition of human CL1-0 cells at >0.25 ug/mL; assay type: functional, cell-based
[3] = Cell cycle arrest in human CL1-0 cells assessed as accumulation at G2/M phase after 6 hrs by flow cytometry; assay type: functional, cell-based
Outline: (§1)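 CL1-0 cells seeded at 2×10^5 per 60 mm dish, incubated 24 h, then exposed to various drug concentrations for 2, 6, 12, 16 or 24 h. Harvested cells fixed in cold 70% ethanol at 4 °C for 16 h, treated with RNase A (20 µg/mL, 37 °C, 30 min), stained with propidium iodide (50 µg/mL, 4 °C, 30 min), analysed at once by flow cytometry for phase distribution.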

CL1-0 [4] = experiment: Effect on cyclin A protein expression in human CL1-0 cells at 0.5 ug/mL after 24 hrs by Western blot; assay type: functional, cell-based
Outline: (§2)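 CL1-0 cells exposed to rising concentrations for 24 h, or to 0.5 µg/mL over a time course; 50 µg lysate resolved by 10% SDS-PAGE, blotted, probed with cyclin/CDK-inhibitor antibodies in TBS-Tween/5% milk, HRP secondary, chemiluminescent film detection.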

[5] = Cell cycle arrest in human CL1-0 cells assessed as accumulation at G0/G1 phase after 2 hrs by flow cytometry; assay type: functional, cell-based; outline: as §1
CL1-0 [6] = experiment: Effect on p21 protein expression in human CL1-0 cells at 0.5 ug/mL after 24 hrs by Western blot; assay type: functional, cell-based; outline: as §2
A549 [7] = experiment: Decrease in […] binding affinity to NF-kappaB response element on COX2 promoter in human A549 cells at >0.25 ug/mL by chromatin immunoprecipitation assay; assay type: functional, cell-based
Outline: (§3)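 A549 cells, untreated or treated with drug plus TNF-α for 4 h, cross-linked with 1% formaldehyde (quenched with 0.125 M glycine), lysed, sonicated 12 W for 45 s, immunoprecipitated overnight at 4 °C with anti-RelA, anti-p50 or anti-RelB, collected on protein A/G beads. Cross-links reversed at 65 °C overnight; COX-2 promoter (nt -359 to +106) PCR-amplified 35 cycles, 2% agarose gel, input chromatin as control.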

[8] = Cell cycle arrest in human CL1-0 cells assessed as accumulation at G0/G1 phase after 16 hrs by flow cytometry; assay type: functional, cell-based; outline: as §1
[9] = Cell cycle arrest in human CL1-0 cells assessed as accumulation at S phase after 24 hrs by flow cytometry; assay type: functional, cell-based; outline: as §1
A549 [10] = experiment: Decrease in RelA binding affinity to NF-kappaB response element on COX2 promoter in human A549 cells by chromatin immunoprecipitation assay; assay type: functional, cell-based; outline: as §3
CL1-0 [11] = experiment: Decrease in COX2 protein level in TNF-alpha-stimulated human CL1-0 cells by Western blot; assay type: functional, cell-based
Outline: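 CL1-0 cells serum-starved overnight, pretreated with various drug concentrations, then stimulated with TNF-α for 4 h. Lysates (50 µg) resolved by 10% SDS-PAGE, blotted, probed with specific antibodies in TBS pH 7.5/0.05% Tween 20/5% milk, HRP secondaries, chemiluminescent film detection; a representative blot shown.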

[12] = Cell cycle arrest in human CL1-0 cells assessed as accumulation at G0/G1 phase after 24 hrs by flow cytometry; assay type: functional, cell-based; outline: as §1
[13] = Cell cycle arrest in human CL1-0 cells assessed as decrease in accumulation at G0/G1 phase by flow cytometry; assay type: functional, cell-based; conditions: TDE = time-dependent effect; outline: as §1
CL1-0 [14] = experiment: Induction of cyclin D1 protein accumulation in human CL1-0 cells at 0.5 ug/mL after 24 hrs by Western blot; assay type: functional, cell-based; outline: as §2
CL1-0 [15] = experiment: Cytotoxicity against human CL1-0 cells assessed as disruption of cell morphology after 48 hrs; assay type: functional, cell-based
[16] = Cell cycle arrest in human CL1-0 cells assessed as accumulation at G2/M phase after 24 hrs by flow cytometry; assay type: functional, cell-based; outline: as §1

Activity [1]: Active
SMILES: COc1ccc2c(CN3CCC(CO)CC3)cc3cc4c(cc3c2c1)OCO4
Activity (CL1-0 [2]): Active
Activity [3]: 24.3%
Activity (CL1-0 [4]): inactive
Activity [5]: 53.7%
Activity (CL1-0 [6]): inactive
Activity (A549 [7]): Active
Activity [8]: 20.4%
Activity [9]: 43.8%
Activity (A549 [10]): Active
Activity (CL1-0 [11]): Active
Activity [12]: 16.6%
Activity [13]: tde
Activity (CL1-0 [14]): Active
Activity (CL1-0 [15]): Active
Activity [16]: 20.9%
